Drawing on ChEMBL document CHEMBL1123281, “Synthesis and rat lens aldose reductase inhibitory activity of some benzopyran-2-ones” (J Med Chem, 1986), this text covers IC50 and inhibition for 24 molecules.

In general, IC50 refers to the concentration needed to halve the response being measured. Read a low IC50 as higher potency. One may read the inhibition as the relative decrease from the control value, in per cent. High values mean strong suppression, low ones little suppression.

The target of the first assay is T1, Aldo-keto reductase family 1 member B1 (Rattus norvegicus, UniProt P07943). Nature of the assay: Compound was tested for inhibitory concentration against rat lens aldose reductase (noncompetitive inhibition type). The essentials:
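Crude supernatant from 50 rat lenses homogenized in distilled water, centrifuged 10 000 rpm, 10 min, 0–5 °C. Read-out was NADPH decrease at 340 nm over 5 min in 0.1 M phosphate pH 6.2, 0.104 mM NADPH, 10 mM DL-glyceraldehyde. IC50 came from least-squares log dose–response fits, using ≥4 concentrations ×4 replicates. Inhibition type was read from double-reciprocal plots with 0.0625–1.0 mM substrate.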
For `COc1ccc2c(CC(=O)O)cc(=O)oc2c1`, the IC50 came out at 0.37 µM.
Still for that read-out and setting: under `O=C(O)Cc1cc(=O)oc2cc(O)cc(O)c12` stands 0.26 µM.
Still for that read-out and setting: the same measure for `Cc1cc(=O)oc2cc(O)ccc12` [HYMECROMONE]: 62 µM.
Molecule `O=C(O)Cc1cccc2ccccc12` had an IC50 of 32 µM.
In the case of `CC(=O)Oc1ccc2c(CC(=O)O)cc(=O)oc2c1`, the IC50 worked out at 61 µM.
On the same count and under the same terms, under `Cc1cc(=O)oc2cc(O)cc(O)c12` [5,7-DIHYDROXY-4-METHYLCOUMARIN] stands 17 µM; under `COc1ccc2c(CCC(=O)O)cc(=O)oc2c1`, 2.1 µM; under `O=C(O)Cc1cc(=O)oc2cc(O)ccc12`, 0.15 µM.

In another assay the target is Aldo-keto reductase family 1 member B1 (Rattus norvegicus) (UniProt P07943). Nature of the assay: Compound was tested for percent inhibition at 10 e-4 M against rat lens aldose reductase. In outline:
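Single-concentration screen at 100 μM against crude rat lens supernatant. The reaction mix was 0.1 M phosphate pH 6.2, 0.104 mM NADPH and 10 mM DL-glyceraldehyde, started with substrate. NADPH loss was followed at 340 nm for 5 min, with inhibitor included in the blanks. Percent inhibition compares the rate with a substrate-only control. Final Me2SO was ≤1%.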
`Cc1cc(=O)oc2ccccc12`: the inhibition stood at 19%.
Same read-out and setting: the same measure for `COc1ccc2c(C)cc(=O)oc2c1`: 21%; for `CCc1ccc2c(C)cc(=O)oc2c1`: 16%; for `Cc1cc(=O)oc2ccc(O)cc12`: 22%.
Take `Cc1cc(=O)oc2cc(Cl)ccc12`: the inhibition amounted to 10%.
Same read-out and setting: under `CC(=O)Oc1ccc2c(C)cc(=O)oc2c1` stands 13%.

The next assay concerns the target T1, Aldo-keto reductase family 1 member B1. Nature of the assay: Compound was tested for inhibitory concentration against rat lens aldose reductase (uncompetitive inhibition type).
`O=C(O)Cc1cc(=O)oc2ccccc12` gave an IC50 of 0.6 µM.
On the same count and under the same terms, the same measure for `CCc1ccc2c(CC(=O)O)cc(=O)oc2c1`: 0.24 µM; for `COc1ccc2c(/C=C/C(=O)O)cc(=O)oc2c1`: 4.4 µM; for `Cc1cc(=O)oc2c(O)c(O)ccc12` [4-METHYLDAPHNETIN]: 10 µM.
The same measure, in the same setting: the same measure for `COC(=O)Cc1cc(=O)oc2cc(O)ccc12`: 38 µM; for `O=C(O)Cc1cc(=O)oc2cc(Cl)ccc12`: 0.56 µM; for `NC(=O)Cc1cc(=O)oc2cc(O)ccc12`: 10 µM.
Consider `O=C(O)Cc1cc(=O)oc2c1ccc1ccccc12`, for which the IC50 came out at 0.14 µM.
Molecule `COc1ccc2c(C(=O)O)cc(=O)oc2c1` gave an IC50 of 11 µM.
The same measure, in the same setting: under `O=C(O)Cc1cc(=O)oc2ccc3ccccc3c12` stands 0.02 µM.
